For orientation: IC50 means the concentration that inhibits the measured activity by half.

Test [1] has as its system Trypanosoma cruzi. Briefly: Antiparasitic activity against Trypanosoma cruzi Y amastigotes infected gamma irradiated L6E9 myoblast. In kind it is functional, organism-based. Conditions: L6E9, light or radiation study. The gist of the method:
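Gamma-irradiated L6E9 myoblasts were kept in DMEM with 20% FCS for 24 h at 37 °C and 5% CO₂. They were then infected with Y-strain trypomastigotes or amastigotes (4.17 × 10⁶/well) for 2 h at 37 °C and 7% CO₂, then washed. [5,6-³H]uracil and aqueous drug solutions were added for 72 h. TCA-precipitable counts were taken on day 3, and percent inhibition was calculated from cpm differences versus control.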

Test [2] concerns Toxoplasma gondii. In words: Antiparasitic activity against Toxoplasma gondii tachyzoites m2m3 infected HFF cells. The test is classed as functional, organism-based. In short, it runs like this: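 YFP-expressing m2m3 tachyzoites, filtered and needle-passed, were inoculated at 10⁴/ml onto confluent HFF monolayers. Medium was DMEM with 10% fetal bovine serum, 2 mM glutamine and 1 mM pyruvate, with drugs serially diluted in it. Plates were held at 37 °C and read daily for fluorescence from the bottom (ex 510, em 540 nm). IC50 came from fitting I = Imax·C/(IC50 + C), with Imax = 100%.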

Test [3] deals with Trypanosoma cruzi. In words: Antiparasitic activity against Trypanosoma cruzi Y infected gamma irradiated L6E9 myoblast. Conditions: L6E9, light or radiation study.

In brackets after ≈: the same amount, converted by molar mass.

For `Fc1ccc(Oc2ccc(OCCOC3CCCCO3)cc2)cc1` (stereo unspecified), the half-inhibitory concentration (IC50) in test [1] was 14.4 µM; in test [2], 6.16 µM; in test [3], greater than 20 µg/mL.
For `N#CSCCOc1ccc(Oc2cccc(F)c2)cc1`, the IC50 in test [1] was 4.3 µM; in test [2], 15.8 µM; in test [3], 1.74 µg/mL (≈ 6.01 µM).
The like results for `Fc1cccc(Oc2ccc(OCCOC3CCCCO3)cc2)c1` (stereo unspecified) were, in that order, 19 µM, 3.99 µM and greater than 20 µg/mL.
The like results for `N#CSCCOc1ccc(Oc2ccccc2)cc1` were, in that order, 12 µM, 2.8 µM and 2.6 µg/mL (≈ 9.58 µM).
On the same counts, the results for `N#CSCCOc1ccc(Oc2ccc(F)cc2)cc1` are 3.7 µM, 3.85 µM and 1.95 µg/mL (≈ 6.74 µM).
Compound `O=C1C(O)=C([C@H]2CC[C@H](c3ccc(Cl)cc3)CC2)C(=O)c2ccccc21` [ATOVAQUONE] gave a concentration for half-maximal inhibition (IC50) in test [2] of 0.29 µM.

Values taken from ChEMBL document CHEMBL1149670, “Fluorine-containing aryloxyethyl thiocyanate derivatives are potent inhibitors of Trypanosoma cruzi and Toxoplasma gondii proliferation” (Bioorg Med Chem Lett, 2007).
